bCat KO growth = beta-catenin-lacking colon tumor cell growth suppression. 140,000 compounds, 1.5% hits. HCT116 beta-catenin knockout viability, CellTiter-Glo, 60 h; hits give low values. viability, % at 10 µM. AID 818;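 active means viability at or under a set limit, the compound median less 4 SD, cut at about 6% in these data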
HCT116 PTEN-null = growth suppressors of cells with PTEN tumor suppressor deletion. HCT116 PTEN-null viability, CellTiter-Glo, 60 h; hits give low values. viability, % at 10 µM. 140,000 compounds, 1.2% hits;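 active means viability at or below a set limit, 4 SD under the median of all tested compounds, cut at about 3.7% in these data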;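 further: PTEN knockout HCT116 line with beta catenin targeted HCT116 as companion control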
HUVEC prolif 384 = inhibitors of human endothelial cell proliferation; 86,000 compounds, 1.1% hits; viability, % at 10 µM (by protocol); HUVEC proliferation, CellTiter-Glo luminescence, 72 h; hits give low values;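 active means viability at or below 30%; inactive means viability above 30%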
H69AR growth 86K = growth inhibitors of human H69AR lung tumor cells. 85,000 compounds, 6% hits. H69AR lung tumor viability, ATP luminescence, 72 h; hits give low values. viability, % at 10 µM;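 active means viability at or below 40%; inactive means viability above 40%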;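 further: multidrug resistant small cell line overexpressing MRP-1 efflux transporter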
Fibroblast inh = blocks proliferation of human lung fibroblasts; LL 47 human lung fibroblast viability, ATP luminescence; hits give low values; viability, % at 10 µM; 85,000 compounds, 1.1% hits;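 active means viability at or below 50% in the single dose screen; inactive means viability above 50%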;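 further: compound exposure lasted 72 h before the ATP readout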
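material = human LL 47 lung fibroblast cells | dosing = compounds added from tenfold dosing solution, 0.1% DMSO final | timing = overnight cell rest, 72 h compound treatment at 37 °C | measured by = CellTiter-Glo luminescence measuring cellular ATP | evaluation = % viability versus median cells-only luminescence | control set = cell-only wells, no compound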
Large screens that a line does not name were inactive. The entries come from a sample that favours hits as a whole.

CON1C(=O)C(=O)N(OC)C(C)(C)C1(C)C	none (no result: HUVEC prolif 384, H69AR growth 86K, Fibroblast inh)
CC(=O)c1c(C(C)=O)c(C)n(Cc2ccccc2)c1C	none
O=C1N=C(N2CCCC2)CN1c1ccccc1	none (no result: HUVEC prolif 384, H69AR growth 86K, Fibroblast inh)
Cc1nc(NCCc2ccc(S(N)(=O)=O)cc2)c2c3c(sc2n1)CCC3	none (no result: HUVEC prolif 384, H69AR growth 86K, Fibroblast inh)
CCOc1cc(NC(=O)c2ccco2)c(OCC)cc1NC(=O)CCc1ccc(OC)cc1	H69AR growth 86K 33 (no result: bCat KO growth, HCT116 PTEN-null)
Cc1csc2ncc(C(=O)Nc3ccccc3F)c(=O)n12	none (no result: bCat KO growth, HCT116 PTEN-null)
CCOC(=O)c1cc2sccc2n1CC(=O)N1c2ccccc2CC1C (stereo not drawn)	HUVEC prolif 384 12, H69AR growth 86K 4.7
CCN(CC(O)Cn1c2ccccc2c2ccccc21)S(=O)(=O)c1ccc(F)cc1 (stereo not drawn)	H69AR growth 86K 18
CCN(CC)S(=O)(=O)c1ccc(N2CCN(S(=O)(=O)c3ccccc3C#N)CC2)nc1	H69AR growth 86K 38
COc1ccc(S(=O)(=O)N2CCN(CC(=O)Nc3cc(OC)cc(OC)c3)CC2)cc1	H69AR growth 86K 4.9
Oc1ccccc1Nc1nc(NCC2CCCO2)c2ccccc2n1 (stereo not drawn)	none
CCn1cc([N+](=O)[O-])c(C(=O)Nc2nc(-c3ccc(C)cc3)c(C)s2)n1	HCT116 PTEN-null 3.3 (no result: HUVEC prolif 384, H69AR growth 86K, Fibroblast inh)
CCC1(c2ccc(F)cc2)NC(=O)N(CC(=O)Nc2ccc(-c3nc4ccc(C)cc4s3)cc2)C1=O (stereo not drawn)	bCat KO growth 1.1, HCT116 PTEN-null 1.3 (no result: HUVEC prolif 384, H69AR growth 86K, Fibroblast inh)
CS(=O)(=O)c1nc(-c2ccccc2)cc(-c2ccccc2)c1C#N	bCat KO growth 1.9, HCT116 PTEN-null 2.4, H69AR growth 86K 1.5, Fibroblast inh 40
O=C(CC(Sc1ccccc1)c1cccs1)c1ccco1 (stereo not drawn)	H69AR growth 86K 1.9 (no result: Fibroblast inh)
COC(=O)c1[nH]c2ccc(Br)cc2c1NC(=O)CN1CCN(C2CCCCC2)CC1	bCat KO growth 1.7, HCT116 PTEN-null 1.8, HUVEC prolif 384 5.7, H69AR growth 86K 2.9, Fibroblast inh 16.2
Cc1c(/C=N/NC(=O)C(NC(=O)c2ccc3c(c2)OCO3)C(C)C)c2ccccc2n1C (stereo not drawn)	none (no result: HUVEC prolif 384, H69AR growth 86K, Fibroblast inh)
Oc1c(CN2CCN(c3ccccn3)CC2)cc(Cl)c2cccnc12	bCat KO growth 2.0, HCT116 PTEN-null 2.6, H69AR growth 86K 0.1, Fibroblast inh 34
C=CCOC(=O)C1=C(C)OC(N)=C(C#N)C1c1c(C)nn(-c2ccccc2)c1Cl (stereo not drawn)	H69AR growth 86K 29
Cc1ccc(Cn2nnc3c(=O)n(CC(=O)NCc4ccc5c(c4)OCO5)cnc32)cc1	H69AR growth 86K 39
COc1ccc(Nc2nc(N3CCCC3)c3ccccc3n2)cc1	bCat KO growth 1.7, HCT116 PTEN-null 1.9, HUVEC prolif 384 7.7, H69AR growth 86K 36, Fibroblast inh 20
COc1ccc(NC(=O)CCCc2c[nH]c3ccccc23)cc1OC	none (no result: HUVEC prolif 384, H69AR growth 86K, Fibroblast inh)
S=C(c1ccc(-c2cc(Cl)ccc2Cl)o1)N1CCOCC1	none
Cc1oc(-c2ccc(Cl)cc2)nc1CN1CCC(C(=O)N2CCN(c3ccccn3)CC2)CC1	none (no result: bCat KO growth, HCT116 PTEN-null)
O=C(CCCn1c(=O)c2sccc2n(CC(=O)OCc2ccccc2)c1=O)NCc1ccco1	none
N#Cc1ccc(COC(=O)c2ccc(N3CCCC3)c([N+](=O)[O-])c2)cc1	none (no result: HUVEC prolif 384, H69AR growth 86K, Fibroblast inh)
CCn1c(SCC(=O)Nc2ccccc2OC)nc2ccccc2c1=O	none
O=C(Nc1nc2ccccc2[nH]1)c1ccccc1	H69AR growth 86K 32
COCCOC(=O)c1c(NC(=O)CN2CCCc3ccccc32)sc(C(N)=O)c1C	none (no result: HUVEC prolif 384, H69AR growth 86K, Fibroblast inh)
Cn1cnnc1SCc1ccc(C(=O)N=Nc2c(O)n(Cc3ccc(Cl)cc3)c3ccccc23)cc1	bCat KO growth 3.8 (no result: HUVEC prolif 384, H69AR growth 86K, Fibroblast inh)
COc1ccc2c(c1)OCC1=C2CCC2(C)C(=O)CC=C12 (stereo not drawn)	H69AR growth 86K 11
CC(=O)CSc1nsc(SCC(C)=O)c1C#N	H69AR growth 86K 31 (no result: Fibroblast inh)
Brc1ccc(C2=NC(Cc3ccccc3)CO2)cc1 (stereo not drawn)	none (no result: HUVEC prolif 384, H69AR growth 86K, Fibroblast inh)
O=C(Nc1nnc(C2CC2)o1)c1ccc(S(=O)(=O)N2CCCc3ccccc32)cc1	H69AR growth 86K 18
N#Cc1ncc(C(F)(F)F)cc1Sc1ccc(N)cc1	H69AR growth 86K 36
O=C(CCCn1c(=O)c2sccc2n(Cc2ccc(F)cc2)c1=O)NCc1ccco1	H69AR growth 86K 22
COc1cc2c(C(=O)N3CCN(c4cccc(Cl)c4)CC3)cn(CC(C)C)c(=O)c2cc1OC	none (no result: HUVEC prolif 384, H69AR growth 86K, Fibroblast inh)
Brc1csc(/C=N/Nc2nc3ccccc3s2)c1	none (no result: HUVEC prolif 384, H69AR growth 86K, Fibroblast inh)

Assay outcomes deposited in PubChem BioAssay by SRMLSC.
